Data: ChEMBL document CHEMBL1131239, “Orally active benzamide antipsychotic agents with affinity for dopamine D2, serotonin 5-HT1A, and adrenergic alpha1 receptors” (J Med Chem, 1998)
Values belong to the compound of their own block, whether it stands above or below them.

What was measured:
[1] = target: T1, 5-hydroxytryptamine receptor 1A (Rattus norvegicus, UniProt P19327); assay: Compound was evaluated for its binding affinity against 5-hydroxytryptamine 1A receptor from rat cerebral cortex; format: tissue-based
T1 sequence (P19327 whole entry): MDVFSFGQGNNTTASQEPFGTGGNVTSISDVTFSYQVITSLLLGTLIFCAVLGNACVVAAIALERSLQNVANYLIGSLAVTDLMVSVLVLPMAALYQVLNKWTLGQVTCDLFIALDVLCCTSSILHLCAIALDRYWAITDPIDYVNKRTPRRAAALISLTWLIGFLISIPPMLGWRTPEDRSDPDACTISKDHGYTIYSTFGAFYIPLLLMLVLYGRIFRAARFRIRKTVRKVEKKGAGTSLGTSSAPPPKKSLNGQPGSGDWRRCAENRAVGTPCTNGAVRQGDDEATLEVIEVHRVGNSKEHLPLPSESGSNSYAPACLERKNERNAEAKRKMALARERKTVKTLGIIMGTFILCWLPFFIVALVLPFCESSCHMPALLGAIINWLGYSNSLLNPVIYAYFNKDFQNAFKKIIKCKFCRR

[2] = target: T2, Adrenergic receptor alpha-1 (Rattus norvegicus, UniProt P15823+P23944+P43140); assay: Binding affinity against Alpha-1 adrenergic receptor from rat cerebral cortex; format: tissue-based
T2 sequence (P15823 whole entry): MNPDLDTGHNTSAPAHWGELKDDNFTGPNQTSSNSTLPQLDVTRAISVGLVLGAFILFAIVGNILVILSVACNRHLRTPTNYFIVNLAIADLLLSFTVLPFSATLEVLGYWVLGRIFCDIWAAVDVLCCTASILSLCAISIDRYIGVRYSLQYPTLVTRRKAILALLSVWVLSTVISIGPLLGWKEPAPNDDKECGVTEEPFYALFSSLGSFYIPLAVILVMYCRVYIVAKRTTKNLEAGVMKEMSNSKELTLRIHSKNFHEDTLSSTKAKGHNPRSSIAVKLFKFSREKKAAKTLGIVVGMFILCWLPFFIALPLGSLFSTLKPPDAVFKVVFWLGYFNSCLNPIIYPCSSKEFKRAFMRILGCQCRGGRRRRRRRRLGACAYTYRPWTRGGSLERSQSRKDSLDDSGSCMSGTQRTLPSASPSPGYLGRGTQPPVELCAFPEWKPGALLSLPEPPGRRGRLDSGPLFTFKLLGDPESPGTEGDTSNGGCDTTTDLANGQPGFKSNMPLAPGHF
T2 sequence (P23944 whole entry): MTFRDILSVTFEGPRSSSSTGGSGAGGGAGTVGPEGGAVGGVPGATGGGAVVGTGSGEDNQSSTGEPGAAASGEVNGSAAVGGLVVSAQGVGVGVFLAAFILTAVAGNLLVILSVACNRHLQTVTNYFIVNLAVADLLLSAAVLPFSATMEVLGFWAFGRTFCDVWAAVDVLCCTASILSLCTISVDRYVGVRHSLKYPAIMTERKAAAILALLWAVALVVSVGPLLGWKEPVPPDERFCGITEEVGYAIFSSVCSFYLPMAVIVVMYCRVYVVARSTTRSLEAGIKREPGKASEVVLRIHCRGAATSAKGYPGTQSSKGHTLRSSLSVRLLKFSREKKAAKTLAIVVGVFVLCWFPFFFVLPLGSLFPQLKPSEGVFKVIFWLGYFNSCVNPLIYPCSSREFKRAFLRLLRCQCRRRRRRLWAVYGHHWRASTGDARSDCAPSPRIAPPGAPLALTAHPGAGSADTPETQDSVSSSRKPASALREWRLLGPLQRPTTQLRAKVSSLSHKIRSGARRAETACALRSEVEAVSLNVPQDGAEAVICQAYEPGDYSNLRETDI
T2 sequence (P43140 whole entry): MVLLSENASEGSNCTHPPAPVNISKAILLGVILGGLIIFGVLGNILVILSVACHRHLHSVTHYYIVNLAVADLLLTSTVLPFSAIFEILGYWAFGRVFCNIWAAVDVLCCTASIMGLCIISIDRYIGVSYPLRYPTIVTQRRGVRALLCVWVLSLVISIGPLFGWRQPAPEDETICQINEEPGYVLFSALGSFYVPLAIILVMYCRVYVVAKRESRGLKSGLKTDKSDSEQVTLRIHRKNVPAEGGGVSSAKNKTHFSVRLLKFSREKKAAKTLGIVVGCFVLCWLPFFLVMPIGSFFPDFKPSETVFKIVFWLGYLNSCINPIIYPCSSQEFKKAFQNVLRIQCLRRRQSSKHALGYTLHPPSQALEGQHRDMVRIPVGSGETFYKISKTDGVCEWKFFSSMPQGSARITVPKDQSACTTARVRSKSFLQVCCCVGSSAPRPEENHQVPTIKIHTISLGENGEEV

Rattus norvegicus [3] = assay: compound was tested for antipsychotic activity by conditioned avoidance response(CAR) assay in rats with a pretreatment period of 30 min upon intra peritoneal administration at a concentration of 1 mg/kg.; format: functional
Procedure, shortened: (§1)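 Trained rats (N = 4) were run in 1-h sessions on two consecutive days, with the experimenter blind to drug and dose. Fed rats had food and water until placed in the test chambers. Fasted rats had no food overnight before the experiment.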

Rattus norvegicus [4] = assay: compound was tested for antipsychotic activity by conditioned avoidance response(CAR) assay in rats with a pretreatment period of 30 min upon intra peritoneal administration at a concentration of 5 mg/kg.; format: functional
Procedure, shortened: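 Rat conditioned avoidance test modified from Martin et al. Trained rats (N = 4) were run in 1-h sessions on two consecutive days. Fed animals had food and water until placed in the test chambers. Dosing was ip with 30 min pretreatment, and activity was expressed as percent inhibition at the stated dose.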

Rattus norvegicus [5] = assay: compound was tested for antipsychotic activity by conditioned avoidance response(CAR) assay in rats with a pretreatment period of 30 min upon peroral administration at a concentration of 20 mg/kg.; format: functional; details: route oral; procedure, shortened: as §1
Rattus norvegicus [6] = assay: Percent catalepsy in male Spargue-Dawley rat at pretreatment time 60 mins and when administered ip at dose 50 mg/kg; format: functional; details: route intraperitoneal
Procedure, shortened: (§2)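 Catalepsy in rats, groups of five per drug treatment, scored blind to drug and dose. Each session included a saline or vehicle negative control and a haloperidol 2 mg/kg positive control. Deaths during the experiment were recorded in the catalepsy column as number dead out of five.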

Rattus norvegicus [7] = assay: compound was tested for antipsychotic activity by conditioned avoidance response(CAR) assay in rats with a pretreatment period of 30 min upon intra peritoneal administration at a concentration of 5 mg/kg; format: functional; procedure, shortened: as §1
Rattus norvegicus [8] = assay: compound was tested for antipsychotic activity by conditioned avoidance response(CAR) assay in rats with a pretreatment period of 30 min upon intra peritoneal administration at a concentration of 13.4 mg/kg.; format: functional; procedure, shortened: as §1
Rattus norvegicus [9] = assay: compound was tested for antipsychotic activity by conditioned avoidance response(CAR) assay in rats with a pretreatment period of 30 min upon intra peritoneal administration at a concentration of 7.5 mg/kg.; format: functional; procedure, shortened: as §1
Rattus norvegicus [10] = assay: Percent catalepsy in male Spargue-Dawley rat at pretreatment time 240 mins and when administered ip at dose 50 mg/kg (4/5L denotes that four rats out of five died during the course of experiment); format: functional; details: route intraperitoneal
Procedure, shortened: (§3)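 Catalepsy scored in groups of five rats per drug treatment, with the experimenter blind to drug and dose, in a quiet room. Each session included two control groups: saline (or vehicle) as negative control and haloperidol 2 mg/kg as positive control. Deaths during the experiment were recorded as lethality (e.g., 3/5L) in place of percent catalepsy.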

Rattus norvegicus [11] = assay: Percent catalepsy in male Spargue-Dawley rat at pretreatment time 60 mins and when administered ip at dose 50 mg/kg (3/5L denotes that three rats out of five died during the course of experiment); format: functional; details: route intraperitoneal; procedure, shortened: as §3
Rattus norvegicus [12] = assay: compound was tested for antipsychotic activity by conditioned avoidance response(CAR) assay in rats with a pretreatment period of 30 min upon intra peritoneal administration.; format: functional; procedure, shortened: as §1
Rattus norvegicus [13] = assay: Percent catalepsy in male Spargue-Dawley rat at pretreatment time 60 mins and administered ip at dose 50 mg/kg; format: functional; details: route intraperitoneal; procedure, shortened: as §2
[14] = target: T1, 5-hydroxytryptamine receptor 1A; assay: Compound was evaluated for its binding affinity with 5-hydroxytryptamine 1A receptor using membranes prepared from rat cerebral cortex; format: tissue-based
Procedure, shortened: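 Membranes from male Wistar rat cerebral cortex: homogenized in HEPES-buffered 0.3 M sucrose, P2 pellet incubated 30 min at 25 °C, resuspended in 3 mM phosphate buffer pH 7.5. Labeled with 3 nM [3H]-8-OH-DPAT for 20 min at 25 °C. Nonspecific binding defined with 1 μM serotonin.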

[15] = target: T2, Adrenergic receptor alpha-1; assay: Compound was evaluated for its binding affinity with Alpha-1 adrenergic receptor using membranes prepared from rat cerebral cortex; format: tissue-based
Rattus norvegicus [16] = assay: compound was tested for antipsychotic activity by conditioned avoidance response(CAR) assay in rats with a pretreatment period of 30 min upon intra peritoneal administration at a concentration of 15 mg/kg; format: functional; procedure, shortened: as §1
Rattus norvegicus [17] = assay: compound was tested for antipsychotic activity by conditioned avoidance response(CAR) assay in rats with a pretreatment period of 30 min upon intra peritoneal administration at a concentration of 15 mg/kg.; format: functional
Rattus norvegicus [18] = assay: compound was tested for antipsychotic activity by conditioned avoidance response(CAR) assay in rats with a pretreatment period of 60 min upon peroral administration at a concentration of 10 mg/kg.; format: functional; details: route oral; procedure, shortened: as §1

Compound: CC(C)Oc1ccccc1N1CCN(Cc2cccc(S(=O)(=O)N3CCCCC3)c2)CC1
Ki [2]: 6.7 nM | inhibition in vivo at 5 mg/kg (Rattus norvegicus [7]): -6.7%

Compound: CC(C)Oc1ccccc1N1CCN(Cc2cccc(C(=O)N3CCCC3)c2)CC1
Ki [1]: 3.6 nM | Ki [2]: 1.9 nM | inhibition in vivo at 1 mg/kg (Rattus norvegicus [3]): -44.8% | inhibition in vivo at 13.4 mg/kg (Rattus norvegicus [8]): -79.4% | inhibition in vivo at 7.5 mg/kg (Rattus norvegicus [9]): -98.3% | Catalepsy (Rattus norvegicus [10]): 0% | Catalepsy (Rattus norvegicus [11]): 0%

Compound: O=C(c1cccc(CN2CCN(c3nsc4ccccc34)CC2)c1)N1CCCCC1
Ki [14]: 2.5 nM | Ki [15]: 2.7 nM | inhibition in vivo at 5 mg/kg (Rattus norvegicus [4]): -89.6% | Catalepsy (Rattus norvegicus [6]): 74%

The next lines start with results.

Ki [1]: 0.34 nM | Ki [2]: 21 nM
Compound: O=C(c1cccc(CN2CCN(C3COc4ccccc4O3)CC2)c1)N1CCCCC1 (stereo not given)
inhibition in vivo at 1 mg/kg (Rattus norvegicus [3]): -2.6% | inhibition in vivo at 5 mg/kg (Rattus norvegicus [4]): -93.8% | inhibition in vivo at 20 mg/kg (Rattus norvegicus [5]): -68.2% | Catalepsy (Rattus norvegicus [6]): 29%

Ki [1]: 0.71 nM | Ki [2]: 8.2 nM
Compound: CCOc1ccccc1N1CCN(Cc2cccc(C(=O)N3CCCCCC3)c2)CC1
ED50 (Rattus norvegicus [12]): 1.26 mg/kg | Catalepsy (Rattus norvegicus [13]): 47.5%

Ki [2]: > 1000 nM
Compound: O=C(c1cccc(CN2CCNCC2)c1)N1CCCCC1
inhibition in vivo at 15 mg/kg (Rattus norvegicus [16]): -30.2%

Ki [1]: 3.4 nM | Ki [2]: 1.7 nM
Compound: CC(C)Oc1ccccc1N1CCN(Cc2cccc(C(=O)N3CCc4ccccc43)c2)CC1
inhibition in vivo at 1 mg/kg (Rattus norvegicus [3]): -1.6% | inhibition in vivo at 15 mg/kg (Rattus norvegicus [17]): -95.8% | inhibition in vivo at 10 mg/kg (Rattus norvegicus [18]): -1.4%
